Assay results of several laboratories.
Protocols differ between the studies behind these lines.
Effect on: chemical stability

Compound	assay	system	conditions	half-life
CO[C@@H]1[C@H](O)[C@@H](CO)O[C@H]1n1c([N+](=O)[O-])nc2c(=O)[nH]c(N)nc21	HPLC	aqueous buffer	500 µM, pH 2	11 h
COc1ccc(OC)c(/C=C2\CC/C(=C\c3ccc(O)c(OC)c3)C2=O)c1	HPLC	culture medium	10 µM	2.6 h
Cc1cccc(C(=O)Oc2cnnc3ccc([N+](=O)[O-])cc23)c1		aqueous buffer	pH 7.3	0.698 h
CO[C@@H](C[C@H]1C(C)=CC[C@@H]2[C@]3(C)C[C@H](O[C@@H]4O[C@@H](C)[C@H](OC(=O)c5cccc(O)c5)[C@@H](O[C@@H]5O[C@H](CO)[C@@H](O)[C@H](O)[C@H]5NC(C)=O)[C@H]4O)[C@@H](O)C(C)(C)[C@H]3CC[C@]21C)[C@H](N)C(=O)O.O=C(O)C(F)(F)F		simulated intestinal fluid	1 µM, pH 6.8	> 8 h
Cc1cccc(C(=O)n2ncc(=O)c3cc([N+](=O)[O-])ccc32)c1		aqueous buffer	pH 7.3	0.55 h
Nc1nc2c(nc([N+](=O)[O-])n2[C@@H]2O[C@H](CO)[C@@H](O)[C@H]2O)c(=O)[nH]1	HPLC	aqueous buffer	500 µM, pH 2	5.35 h
Cc1ccc(S(=O)(=O)NCC2CCN(C(=O)OC(C(F)(F)F)C(F)(F)F)CC2)cc1	HPLC	aqueous buffer	167 µM, pH 7.4	1.24 h
Cn1nnc2c(-c3ccccc3)ncn2c1=O	HPLC	PBS	pH 7.4	> 20 h
Cc1cn([C@H]2C=C[C@@H](CO)O2)c(=O)[nH]c1=O	HPLC	aqueous buffer	920 µM, pH 7.3	> 40 h
O=C(OC(C(F)(F)F)C(F)(F)F)N1CCC(CNS(=O)(=O)c2ccc(Cl)cc2)CC1	HPLC	aqueous buffer	167 µM, pH 7.4	6.86 h
CCOC(=O)c1nn(C(=O)C2CC2)c2ccccc2c1=O		aqueous buffer	pH 7.3	1.44 h
COc1ccc(S(=O)(=O)NCC2CCN(C(=O)OC(C(F)(F)F)C(F)(F)F)CC2)cc1	HPLC	aqueous buffer	167 µM, pH 7.4	2.58 h
COc1cc(/C=C/C(=O)CC(=O)/C=C/c2ccc(O)c(OC)c2)ccc1O	HPLC	culture medium	10 µM	0.9 h
